Results published in publication PMC3016465 (Proteins, 2011).
Entries after “also recorded” stand apart in the source; their conditions may differ.

Assays:
[1] = Atomic force microscopy of oligomers; format: physicochemical
[2] = tested on: N2a cells; test: MTT cytotoxicity assay; format: cell-based; conditions: oligomeric peptide, one day after addition
[3] = tested on: neuronal death / neurite outgrowth; conditions: independent of Aβ; ref [15]; cited from earlier work
[4] = tested on: Aβ^(26TOAC); test: EPR of Aβ^; format: binding; conditions: apoE 30 μM; 40 μM Aβ (1 part Aβ^(26TOAC) to 3 parts native Aβ(1-40)), scanned immediately after introduction into aqueous buffer
[5] = tested on: VLDL and HDL; conditions: ref [10]; cited from earlier work
[6] = tested on: Aβ; conditions: cited from earlier work
[7] = tested on: Aβ fibrils; conditions: in vitro; ref [19]; cited from earlier work
[8] = tested on: AβO; test: EPR of position 264 spin-labeled apoE with HDL or VLDL, with or without AβO; format: binding; conditions: for EPR response to AβO in presence of HDL / VLDL: apoE 30 μM, HDL or VLDL 850 mg/dL, oligomeric Aβ(1-40) 100 μM, one hour at 37 °C; for EPR response to HDL / VLDL without AβO: apoE spin-labeled at 264, HDL or VLDL, Supplemental Figure S2
Summary of the method: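 Human apoE isoforms (Cys at 264) expressed in E. coli BL21(DE3)AI, purified from inclusion bodies in 8 M urea, labeled with MTS-SL and refolded into PBS pH 7.4. HDL or VLDL came from postprandial human plasma by ultracentrifugation. […] Samples were incubated, then run as X-band EPR (loop-gap resonator, sealed quartz capillary), with vehicle controls.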

[9] = Circular dichroism of spin-labeled apoE; format: physicochemical; conditions: spin-labeled W264C apoE4 vs wt apoE4; Supplementary Material

For AβO: soluble Aβ oligomer, the “time to formation of fibrillar aggregates after spotting” value ([1]; AFM, AβO 50 μM, on mica surface) was at most 1 min, the “average volume of initial AβO species” value ([1]; AFM, set of 11, assuming simple spherical particle) was 203 ± 26 nm^3 and the “upper limit of oligomer size” value ([1]; efficient packing of the peptide in the particle is unlikely) was ≤ 30 -mer. The “protein mass of AβO particle” value ([1]; estimated from AFM volume, if packed similar to a globular protein) was ~ 160 kD.
With “Aβ(1-40): native Aβ(1-40) peptide (Bachem Cat # 1194.0001)” the cell death [2] was 60-75%.
For “apoE4: h_apoE4 protein containing the W264->Cys (apoE4-W264C) substitution”, the “neuronal death” value [3] is given as “induces neuronal death and forms large fibril-like assemblies”, the “effect of apoE on the Aβ^(26TOAC) EPR spectrum” value [4] is given as “produces a spectrum that is identical to TOAC-labeled sample added to PBS alone; also recorded: had no significant effect on the Aβ^(26TOAC) spectrum” and the “lipoprotein preference” value [5] is given as “preference of E4 to bind VLDL over HDL”. For the same substance, the “association with Aβ, SDS-resistant apoE-Aβ on gels” value ([6]; in vitro, ref [13]) was “higher apoE4 association in vitro”, the “affinity of lipid-free apoE4 for Aβ vs apoE3” value ([6]; lipid-free apoE, ref [14],[19]) was “binds Aβ with a higher affinity than apoE3 and promotes fibrillization of Aβ” and the “stimulation of Aβ fibril assembly” value [7] was “in vitro assembly of Aβ fibrils is stimulated by apoE, and more so by the E4 isoform”. The “EPR response to AβO in presence of HDL / VLDL” value [8] was “slightly stronger binding effect of apoE4 to AβO in the presence of VLDL than HDL”, the “EPR response to HDL / VLDL without AβO” value [8] was “shows little change with HDL, and a slight increase in amplitude with VLDL” and the “CD analysis of spin-labeled protein” value [9] was “indistinguishable from wt apoE4”.
In the case of “E3-like protein: apoE3-like protein: R112->S mutation in the apoE4-W264C template”, the “effect of apoE on the Aβ^(26TOAC) EPR spectrum” value [4] is listed as “Only the E3-like protein induces a broadening of the Aβ^(26TOAC) spectra”, the “propensity to form SDS-resistant complex with Aβ” value ([6]; E3-like mutant (Cys112→Ser) relative to apoE4, ref [29]) is listed as “higher (relative to apoE4) propensity to form an SDS-resistant complex with Aβ” and the “EPR response to AβO in presence of HDL / VLDL” value [8] is listed as “the influence of AβO on the E3-like protein is clearly greater in the presence of HDL”. For the same substance, the “EPR response to HDL / VLDL without AβO” value [8] was “becomes more ordered; where the spectra of spin-labeled 264 are similarly broadened by HDL and VLDL”.
